The source of these data is ChEMBL document CHEMBL1773023, “Potent and selective phosphopeptide mimetic prodrugs targeted to the Src homology 2 (SH2) domain of signal transducer and activator of transcription 3” (J Med Chem, 2011).

Molecules are shown by their SMILES. Activity calls are given as the source filed them. The rule behind the calls is not given here.

A word on the IC50: it is the point on the concentration scale where inhibition reaches its midpoint. Higher therefore signals weaker potency in that assay.

Assay [1] deals with T1, Signal transducer and activator of transcription 3 (Homo sapiens, UniProt P40763). The experiment in a line: Inhibition of IL6-induced SH2 domain of Stat3 phosphorylation at Tyr705 in human HEY cells up to 10 uM treated 1.5 hrs before IL6 challenge measured after 30 mins by Western blotting. It is filed as cell-based. The procedure, abridged:
(§1)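 Hey, MeWo and A375 cells (3×10^5/well, RPMI1640, overnight, fresh medium) given increasing prodrug concentrations for 2 h, with IL-6 10 ng/mL during the final 30 min; pStat3 and total Stat3 by Western blot.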
On the technique in general: Immunoblotting shows a protein as a band on a membrane.

Assay [2] concerns the target T1, Signal transducer and activator of transcription 3. The experiment in a line: Inhibition of constitutive SH2 domain of Stat3 phosphorylation at Tyr705 in human SKOV3-ip cells at 1 uM measured after 2 hrs by Western blotting.
In assay [3] the target is Baculoviral IAP repeat-containing protein 5 (Homo sapiens) (UniProt O15392). As to the kind of experiment: Inhibition of survivin in human MDA-MB-468 cells at 5 uM after up to 48 hrs by Western blotting. It is filed as cell-based.
Baculoviral IAP repeat-containing protein 5 (Homo sapiens), sequence (O15392 whole entry, the tested form may be a part): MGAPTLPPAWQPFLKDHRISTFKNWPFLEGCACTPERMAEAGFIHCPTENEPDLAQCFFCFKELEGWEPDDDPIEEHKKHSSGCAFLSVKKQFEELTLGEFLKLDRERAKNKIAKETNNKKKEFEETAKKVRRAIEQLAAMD
The target of assay [4] is T1, Signal transducer and activator of transcription 3. As to the kind of experiment: Inhibition of SH2 domain of Stat3 constitutive phosphorylation at Tyr705 in human MDA-MB-468 cells at 5 uM after 2 hrs by fluorescence immunohistochemical analysis. The assay is classed as cell-based. A digest of the protocol: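 MDA-MB-468 cells on slides treated with 5 μM prodrug or DMSO for 2 h, fixed in 4% paraformaldehyde, permeabilized with 0.5% Triton X-100, blocked in 3% BSA, stained with anti-pTyr705 Stat3 and Alexa Fluor 594 secondary; confocal imaging at fixed microscope settings.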

The target is the same in assay [5]. As to the kind of experiment: Inhibition of SH2 domain of Stat3 constitutive phosphorylation at Tyr705 in human MDA-MB-468 cells at 5 uM after 16 hrs by Western blotting. It is filed as cell-based. A digest of the protocol: (§2)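 MDA-MB-468 cells given a single 5 μM prodrug dose and harvested at set times; pTyr705 and total Stat3 by Western blot of 12 μg lysate protein on 8% SDS-PAGE.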

For assay [6], the target named is T2, Signal transducer and activator of transcription 1-alpha/beta (Homo sapiens) (UniProt P42224).
T2 sequence (whole entry): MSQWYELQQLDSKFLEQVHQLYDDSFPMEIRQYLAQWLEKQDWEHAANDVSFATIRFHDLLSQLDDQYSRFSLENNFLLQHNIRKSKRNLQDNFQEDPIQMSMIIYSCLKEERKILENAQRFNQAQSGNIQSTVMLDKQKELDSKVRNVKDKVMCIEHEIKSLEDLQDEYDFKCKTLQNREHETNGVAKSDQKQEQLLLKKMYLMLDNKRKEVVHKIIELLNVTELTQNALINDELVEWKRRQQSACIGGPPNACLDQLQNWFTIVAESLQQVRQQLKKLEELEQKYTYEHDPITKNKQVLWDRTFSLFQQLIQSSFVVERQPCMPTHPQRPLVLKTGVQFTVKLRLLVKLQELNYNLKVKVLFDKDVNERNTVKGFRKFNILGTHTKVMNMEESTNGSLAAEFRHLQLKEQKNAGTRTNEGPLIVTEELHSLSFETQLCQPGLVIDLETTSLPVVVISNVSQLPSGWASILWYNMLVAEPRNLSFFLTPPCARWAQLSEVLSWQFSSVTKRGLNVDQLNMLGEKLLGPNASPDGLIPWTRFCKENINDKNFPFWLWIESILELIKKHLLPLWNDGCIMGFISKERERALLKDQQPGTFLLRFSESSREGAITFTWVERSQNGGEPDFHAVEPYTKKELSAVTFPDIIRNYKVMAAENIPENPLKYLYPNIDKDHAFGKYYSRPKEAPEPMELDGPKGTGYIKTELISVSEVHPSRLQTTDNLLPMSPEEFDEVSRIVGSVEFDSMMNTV
The experiment in a line: Inhibition of IFN-gamma-induced Stat1 phosphorylation at Tyr701 in human MDA-MB-468 cells treated 1.5 hrs before IFN-gamma challenge measured after 30 mins by Western blotting. The assay is classed as cell-based. The procedure, abridged: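 MDA-MB-468 cells exposed to rising prodrug concentrations for 1.5 h, then interferon γ 25 ng/mL for 30 min; Western blot for pTyr701 and total Stat1.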

A short description of assay [7]: Cytotoxicity against human SKOV3ip cells after 72 hrs by SRB assay. The assay is classed as functional, cell-based. The conditions noted are these: SKOV3-ip. A digest of the protocol: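 Cancer cell lines (MCF-7, SKOV3-ip, HCC-827) dosed daily with prodrug for three days; viability by SRB assay.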
Background: In SRB staining, fixed cells bind dye roughly in proportion to their protein.

For assay [8], the target named is T1, Signal transducer and activator of transcription 3. The experiment in a line: Inhibition of SH2 domain of Stat3 phosphorylation at Tyr705 in human HCC-827 cells at 5 uM after 10 mins by Western blotting. The assay is classed as cell-based. A digest of the protocol: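 HCC-827 NSCLC cells treated with 5 μM prodrug and sampled over a time course from 10 min to 24 h; pStat3 by Western blot.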

For assay [9] the target is unchanged. As to the kind of experiment: Inhibition of SH2 domain of Stat3 constitutive phosphorylation at Tyr705 in human MDA-MB-468 cells at 5 uM after 4 hrs by Western blotting. The assay is classed as cell-based. A digest of the protocol: as §2
A short description of assay [10]: Cytotoxicity against human NCI-H528 cells assessed as cell growth inhibition at 5 to 10 uM after 72 hrs by MTT assay. The assay is classed as functional. A digest of the protocol: (§3)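 Cell lines with constitutive Stat3 phosphorylation (melanoma, NSCLC) exposed to prodrug at 5–10 μM. Percent growth inhibition recorded.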
Assay [11] addresses RAC-alpha serine/threonine-protein kinase (Homo sapiens) (UniProt P31749). The experiment in a line: Inhibition of EGF-induced Akt phosphorylation at Ser473 in human MDA-MB-468 cells at 5 uM treated 1.5 hrs before EGF challenge measured after 30 mins by Western blotting. It is filed as cell-based. A digest of the protocol:
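MDA-MB-468 cells pretreated 1.5 h with prodrug (5 μM), then EGF 100 ng/mL for 30 min; lysates split onto three PVDF blots probed for phospho/total Stat3, pSer473/total Akt, and phospho/total Stat5.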

Another assay relates to MeWo. The experiment in a line: Cytotoxicity against human MeWo cells assessed as cell growth inhibition at 5 to 10 uM after 72 hrs by MTT assay. The assay is classed as functional. A digest of the protocol: as §3
(In general: Formazan colour is commonly taken as a measure of viable cells.)

In assay [12] the target is T1, Signal transducer and activator of transcription 3. The experiment in a line: Inhibition of SH2 domain of Stat3 constitutive phosphorylation at Tyr705 in human MDA-MB-468 cells at 5 uM after 30 mins by Western blotting. The assay is classed as cell-based. The procedure, abridged: as §2
Assay [13] deals with MAP kinase p38 (Homo sapiens) (UniProt O15264+Q15759+Q16539+P53778). As to the kind of experiment: Inhibition of p38 MAPK phosphorylation in human HCC-827 cells at 5 uM after up to 24 hrs by Western blotting. The assay is classed as cell-based.
In assay [14] the target is T1, Signal transducer and activator of transcription 3. The experiment in a line: Inhibition of IL6-induced SH2 domain of Stat3 phosphorylation at Tyr705 in human MeWo cells up to 10 uM treated 1.5 hrs before IL6 challenge measured after 30 mins by Western blotting. The assay is classed as cell-based. A digest of the protocol: as §1
The target is the same in assay [15]. The experiment in a line: Inhibition of SH2 domain of Stat3 constitutive phosphorylation at Tyr705 in human MDA-MB-468 cells at 5 uM after 8 hrs by Western blotting. It is filed as cell-based. The procedure, abridged:
as §2

The target of assay [16] is G1/S-specific cyclin-D1 (Homo sapiens) (UniProt P24385). As to the kind of experiment: Inhibition of Cyclin D1 in human HCC-827 cells at 5 uM after up to 24 hrs by Western blotting. The assay is classed as cell-based.
G1/S-specific cyclin-D1 (Homo sapiens), sequence (P24385 whole entry): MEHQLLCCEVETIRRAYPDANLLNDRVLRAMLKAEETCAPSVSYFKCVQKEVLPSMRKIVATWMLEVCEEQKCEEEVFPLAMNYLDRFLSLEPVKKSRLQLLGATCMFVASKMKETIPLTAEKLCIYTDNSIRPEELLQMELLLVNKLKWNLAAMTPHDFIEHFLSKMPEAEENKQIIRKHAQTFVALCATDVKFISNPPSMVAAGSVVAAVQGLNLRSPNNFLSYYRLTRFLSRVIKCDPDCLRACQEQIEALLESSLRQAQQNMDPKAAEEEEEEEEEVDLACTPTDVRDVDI
A short description of assay [17]: Cytotoxicity against human H1299 cells assessed as cell growth inhibition at 5 to 10 uM after 72 hrs by MTT assay. It is filed as functional, NCI-H1299. A digest of the protocol: as §3

T1 sequence (P40763 whole entry, the tested form may be a part): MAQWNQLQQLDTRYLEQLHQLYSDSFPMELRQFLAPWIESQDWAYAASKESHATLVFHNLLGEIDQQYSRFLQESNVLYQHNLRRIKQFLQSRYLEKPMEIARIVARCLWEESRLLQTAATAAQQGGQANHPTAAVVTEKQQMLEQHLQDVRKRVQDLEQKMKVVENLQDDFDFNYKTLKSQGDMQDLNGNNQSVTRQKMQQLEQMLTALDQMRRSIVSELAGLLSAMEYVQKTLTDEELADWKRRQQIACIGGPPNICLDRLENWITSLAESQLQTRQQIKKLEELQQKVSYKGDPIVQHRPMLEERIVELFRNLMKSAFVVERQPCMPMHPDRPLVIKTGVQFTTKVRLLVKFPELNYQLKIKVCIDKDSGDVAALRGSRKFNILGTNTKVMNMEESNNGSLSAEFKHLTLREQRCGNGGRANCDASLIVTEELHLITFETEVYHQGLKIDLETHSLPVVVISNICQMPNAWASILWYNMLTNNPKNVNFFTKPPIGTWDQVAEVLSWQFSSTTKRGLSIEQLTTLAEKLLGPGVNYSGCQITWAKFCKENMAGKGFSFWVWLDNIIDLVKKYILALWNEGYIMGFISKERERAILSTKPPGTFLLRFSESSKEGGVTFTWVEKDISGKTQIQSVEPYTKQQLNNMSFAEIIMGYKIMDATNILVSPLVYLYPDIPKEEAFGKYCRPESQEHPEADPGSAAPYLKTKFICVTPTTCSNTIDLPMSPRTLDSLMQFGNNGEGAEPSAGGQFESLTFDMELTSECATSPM
RAC-alpha serine/threonine-protein kinase (Homo sapiens), sequence (P31749 whole entry): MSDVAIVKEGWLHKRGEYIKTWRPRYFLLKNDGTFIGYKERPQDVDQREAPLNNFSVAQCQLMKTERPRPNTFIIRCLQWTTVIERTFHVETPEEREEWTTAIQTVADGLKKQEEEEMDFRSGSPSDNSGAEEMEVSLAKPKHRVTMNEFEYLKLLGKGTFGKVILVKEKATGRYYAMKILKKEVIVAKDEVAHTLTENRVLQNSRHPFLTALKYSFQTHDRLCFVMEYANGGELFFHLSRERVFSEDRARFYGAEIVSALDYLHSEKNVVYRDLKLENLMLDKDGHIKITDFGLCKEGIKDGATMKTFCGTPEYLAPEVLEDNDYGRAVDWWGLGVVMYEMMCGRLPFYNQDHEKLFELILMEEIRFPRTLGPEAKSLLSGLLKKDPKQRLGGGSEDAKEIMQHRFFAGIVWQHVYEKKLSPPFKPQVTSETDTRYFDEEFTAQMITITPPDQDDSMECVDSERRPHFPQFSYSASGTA

As to `C/C(=C\C(=O)N[C@H]1CCc2cccc3c2N(C1=O)[C@H](C(=O)N[C@H](C)CCC(N)=O)C3)c1ccc(C(F)(F)P(=O)(OCOC(=O)C(C)(C)C)OCOC(=O)C(C)(C)C)cc1`, the inhibition entry in [1], in assay [2], in [3], in assay [4], in assay [8] and in assay [9] was “Active” in each case. Besides, the inhibition result in [12], in assay [14] and in assay [15] was “Active” throughout. The inhibition result in [5], in assay [11], in [13] and in assay [16] was “inactive” in each case. Further, in assay [6], the inhibition entry is “Dose-dependent effect”. The IC50 in assay [7] is over 30 µM. Besides, the “growth inhibition (GI)” value (in assay [10]; with MeWo; in assay [17]) was under 20% in each case.
